ChEMBL document CHEMBL1250461, “Synthesis, binding and bioactivity of gamma-methylene gamma-lactam ecdysone receptor ligands: advantages of QSAR models for flexible receptors” (Bioorg Med Chem, 2010)
Converted amounts (≈) assume the structure as drawn.

Tests used:
[1] = Binding affinity to Bovicola ovis recombinant ecdysone receptor ligand binding domain after 3 hrs by fluorescence polarization assay
In short: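 B. ovis EcR_DEF/USP_DEF LBD heterodimer, co-expressed from baculovirus and purified by IMAC (2.51 mg/mL final). Competes with 36 nM fluorescein–inokosterone A conjugate in 50 mM sodium phosphate, 100 mM NaCl, pH 7.4 with 0.5 mg/mL BSA and 3% v/v DMSO. Compound range 3 nM–3 mM final. Incubated overnight at 4 °C, then 3 h at room temperature before polarisation (mP) read. Triplicate; IC50 from mean.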

Ecdysone receptor = target: T1, Ecdysone receptor (Lucilia cuprina, UniProt O18531); assay: Binding affinity to Lucilia cuprina recombinant ecdysone receptor ligand binding domain after 3 hrs by fluorescence polarization assay
T1 sequence (O18531 whole entry): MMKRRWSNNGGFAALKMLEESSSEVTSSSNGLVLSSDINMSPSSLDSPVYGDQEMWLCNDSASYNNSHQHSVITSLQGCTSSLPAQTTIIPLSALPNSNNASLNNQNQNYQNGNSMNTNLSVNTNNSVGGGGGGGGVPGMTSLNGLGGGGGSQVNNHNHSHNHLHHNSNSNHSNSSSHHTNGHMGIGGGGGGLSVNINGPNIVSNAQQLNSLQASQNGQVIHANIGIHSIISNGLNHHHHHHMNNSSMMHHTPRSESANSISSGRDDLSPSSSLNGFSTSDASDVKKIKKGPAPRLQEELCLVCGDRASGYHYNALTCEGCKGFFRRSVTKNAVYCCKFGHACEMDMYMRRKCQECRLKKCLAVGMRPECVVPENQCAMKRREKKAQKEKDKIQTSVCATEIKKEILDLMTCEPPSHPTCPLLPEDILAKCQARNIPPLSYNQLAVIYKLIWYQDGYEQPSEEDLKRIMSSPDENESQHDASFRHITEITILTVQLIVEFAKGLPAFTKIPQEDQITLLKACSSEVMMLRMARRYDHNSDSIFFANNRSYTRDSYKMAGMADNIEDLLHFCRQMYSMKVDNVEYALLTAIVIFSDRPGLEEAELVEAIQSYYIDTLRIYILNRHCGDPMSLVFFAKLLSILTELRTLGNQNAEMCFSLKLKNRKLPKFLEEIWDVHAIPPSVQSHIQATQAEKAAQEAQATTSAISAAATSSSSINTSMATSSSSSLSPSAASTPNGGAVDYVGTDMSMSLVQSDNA
In short: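 L. cuprina EcR_DEF/USP_DEF LBD heterodimer, baculovirus co-expressed and IMAC-purified, used at 1.14 mg/mL. Fluorescence polarisation competition against 36 nM fluorescein–inokosterone A conjugate, with 0.5 mg/mL BSA and 3% v/v DMSO in 50 mM sodium phosphate/100 mM NaCl, pH 7.4. Test range 3 nM–3 mM final. Overnight at 4 °C, then 3 h re-equilibration at room temperature, mP read. Triplicate on one plate; IC50 from mean.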

[2] = Toxicity in Bovicola ovis assessed as mortality after 9 days; conditions: 216 h

## C=C1C(CC)=C(C#N)C(=O)N1c1cc(Cl)ccc1C(C)(C)C
[1]
  IC50: 15 µM
Ecdysone receptor
  IC50: 11 µM
[2]
  LC50: 190 µg/mL (≈ 604 µM)

## C=C1C(CCCC)=C(C#N)C(=O)N1c1cccc(Cl)c1C
[1]
  IC50: 4.3 µM
Ecdysone receptor
  IC50: 8.3 µM
[2]
  LC50: 175 µg/mL (≈ 582 µM)

## C=C1C(C)=C(C#N)C(=O)N1c1ccc(Cl)c(Cl)c1
[1]
  IC50: 15 µM
[2]
  LC50: 167 µg/mL (≈ 598 µM)

## C=C1C(c2ccccc2)=C(C#N)C(=O)N1C1CCCCC1
[1]
  IC50: 7.5 µM
Ecdysone receptor
  IC50: 12.5 µM
[2]
  LC50: 130 µg/mL (≈ 467 µM)

## C=C1C(C)=C(C(=O)c2ccccc2)C(=O)N1c1cccc(C(F)(F)F)c1
[1]
  IC50: 12.5 µM
Ecdysone receptor
  IC50: 17.5 µM

## C=C1C(C)=C(C#N)C(=O)N1c1cc(Cl)c(C(C)(C)C)cc1Cl
[1]
  IC50: 11.3 µM
Ecdysone receptor
  IC50: 8.5 µM

## C=C1C(CC(C)C)=C(C#N)C(=O)N1c1c(C)cc(C)cc1C
[1]
  IC50: 30 µM
Ecdysone receptor
  IC50: 175 µM

## C=C1C(C)=C(C#N)C(=O)N1c1ccccc1C(F)(F)F
[1]
  IC50: 27.5 µM
Ecdysone receptor
  IC50: 48 µM

## C=C1C(C)=C(C#N)C(=O)N1c1c(C(C)C)cccc1C(C)C
[1]
  IC50: 20.8 µM
Ecdysone receptor
  IC50: 23.5 µM

## C=C1C(CC(C)C)=C(C#N)C(=O)N1c1cc(Cl)c(Cl)cc1Cl
[1]
  IC50: 2.7 µM
Ecdysone receptor
  IC50: 5.5 µM

## C=C1C(C)=C(C#N)C(=O)N1c1cc(C(C)(C)C)ccc1C(C)(C)C
[1]
  IC50: 5 µM
Ecdysone receptor
  IC50: 6.5 µM

## C=C1C(C(C)C)=C(C#N)C(=O)N1c1c(C)cccc1C(C)C
[1]
  IC50: 27.5 µM
Ecdysone receptor
  IC50: 47 µM

## C=C1C(CC(C)C)=C(C#N)C(=O)N1c1cc(C(F)(F)F)cc(C(F)(F)F)c1
[1]
  IC50: 6.3 µM
[2]
  LC50: 26 µg/mL (≈ 67 µM)

## C=C1C(CCC)=C(C#N)C(=O)N1c1cc(Cl)ccc1Cl
[1]
  IC50: 8.5 µM
[2]
  LC50: 66 µg/mL (≈ 215 µM)

## C=C1C(C)=C(C#N)C(=O)N1N1CCCCC1
[1]
  IC50: 125 µM
[2]
  LC50: 244 µg/mL (≈ 1120 µM)

## C=C1C(CC(C)C)=C(C#N)C(=O)N1c1cc(Cl)cc(Cl)c1
[1]
  IC50: 5.5 µM
[2]
  LC50: 119 µg/mL (≈ 370 µM)

## C=C1C(C(C)C)=C(C#N)C(=O)N1c1c(C)cc(Cl)cc1Cl
[1]
  IC50: 62.5 µM
Ecdysone receptor
  IC50: 480 µM

## C=C1C(C(C)C)=C(C#N)C(=O)N1c1ccccc1C(C)(C)C
[1]
  IC50: 9.5 µM
Ecdysone receptor
  IC50: 15 µM

## CC(C)(O)CC[C@@H](O)[C@](C)(O)[C@H]1CC[C@@]2(O)C3=CC(=O)[C@@H]4C[C@@H](O)[C@@H](O)C[C@]4(C)[C@H]3CC[C@]12C [20-HYDROXYECDYSONE]
[1]
  IC50: 24 µM
Ecdysone receptor
  IC50: 5.5 µM

## CC(C)CC[C@@H](O)[C@](C)(O)[C@H]1CC[C@@]2(O)C3=CC(=O)[C@@H]4C[C@@H](O)[C@@H](O)C[C@]4(C)[C@H]3CC[C@]12C [PONASTERONE A]
[1]
  IC50: 1.1 µM
Ecdysone receptor
  IC50: 0.9 µM

## C=C1C(C)=C(C#N)C(=O)N1c1cc(Cl)cc(Cl)c1
[1]
  IC50: 9.8 µM
Ecdysone receptor
  IC50: 27.5 µM

## C=C1C(C)=C(C(=O)Nc2cccc(Cl)c2)C(=O)N1c1cccc(Cl)c1
[1]
  IC50: 12.5 µM
Ecdysone receptor
  IC50: 250 µM
